Measured values as given in ChEMBL document CHEMBL4765448, “Multiple biological active 4-aminopyrazoles containing trifluoromethyl and their 4-nitroso-precursors: Synthesis and evaluation” (Eur J Med Chem, 2020).
Activity calls are given as the source filed them. No cut-off for these calls is given here.

System: not listed separately
Assay: Antioxidant activity assessed as trolox equivalent of ABTS radical scavenging activity measured after 1 hr by UV-vis spectrophotometric method
Format: functional
Details: not given
Procedure, shortened: (§1)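 ABTS cation-radical decolorization was read spectrophotometrically as the fall in absorbance after 1 h. Trolox was the reference. TEAC was taken as the ratio of concentration-response slopes, test/Trolox, and IC50 was also derived. Data are mean ± SEM, n = 3.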

Q: For `Cc1ccc(-c2[nH]nc(C(F)(F)F)c2N=O)cc1`, which Activity is on record?
A: 0.02 equiv

System: not listed separately
Assay: Antioxidant activity assessed as ABTS radical scavenging activity measured after 1 hr by UV-vis spectrophotometric method
Format: functional
Details: not given
Procedure, shortened: as §1

Q: With `Nc1c(C(F)(F)F)n[nH]c1-c1ccccc1` as the molecule, how does the IC50 read?
A: 14.1 µM

Q: For `Nc1c(C(F)(F)F)n[nH]c1-c1cccs1`, which IC50 is on record?
A: 17.6 µM

System: not listed separately
Assay: Antioxidant activity assessed as AAPH scavenging activity by measuring residual fluorescence at 10 uM measured at 1 min interval for 30 mins by ORAC fluorescein assay relative to control
Format: functional
Details: not given
Procedure, shortened: (§2)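 ORAC-FL assay with fluorescein as the probe and AAPH as the peroxyl radical generator. The loss of fluorescence over time was followed, and the result is given as % fluorescence restored at 10 and 50 µM. Each value is the mean of two independent experiments.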

Q: Which Activity does the source give for `Cc1ccc(-c2[nH]nc(C(F)(F)F)c2N=O)cc1` here?
A: -60%

System: not listed separately
Assay: Antioxidant activity assessed as AAPH scavenging activity by measuring residual fluorescence at 50 uM measured at 1 min interval for 30 mins by ORAC fluorescein assay relative to control
Format: functional
Details: not given
Procedure, shortened: as §2

Q: With `Cc1ccc(-c2[nH]nc(C(F)(F)F)c2N=O)cc1` as the molecule, how does the Activity read?
A: -99.8%

System: Erythrocyte
Assay: Antioxidant activity in human erythrocytes assessed as protection against AAPH-induced hemolysis at 50 uM preincubated for 20 mins followed by AAPH addition and measured after 2 hrs by spectrophotometric method relative to control
Format: functional
Details: time 140 min, 2.333 h
Procedure, shortened: (§3)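 Erythrocyte hemolysis assay with AAPH as the free-radical initiator, testing 50 and 400 µM. Results are expressed as relative protection of membranes against oxidative damage, each the mean of two independent experiments.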

Q: With `Nc1c(C(F)(F)F)n[nH]c1-c1ccccc1` as the molecule, how does the “fold change (FC)” value read?
A: 1.1

Q: For `Nc1c(C(F)(F)F)n[nH]c1-c1cccs1`, which “fold change (FC)” value is on record?
A: 1.11

Q: Which “fold change (FC)” value does the source give for `Cc1ccc(-c2[nH]nc(C(F)(F)F)c2N=O)cc1` here?
A: 1.03

System: Erythrocyte
Assay: Antioxidant activity in human erythrocytes assessed as protection against AAPH-induced hemolysis at 400 uM preincubated for 20 mins followed by AAPH addition and measured after 2 hrs by spectrophotometric method relative to control
Format: functional
Details: time 140 min, 2.333 h
Procedure, shortened: as §3

Q: For `Nc1c(C(F)(F)F)n[nH]c1-c1ccccc1`, which “fold change (FC)” value is on record?
A: 0.02

Q: Which “fold change (FC)” value does the source give for `Nc1c(C(F)(F)F)n[nH]c1-c1cccs1` here?
A: 0.01

Q: For `Cc1ccc(-c2[nH]nc(C(F)(F)F)c2N=O)cc1`, which “fold change (FC)” value is on record?
A: 1.03

System: Rattus norvegicus
Assay: Analgesic activity in rat assessed as prolongation of latency period at 15 mg/kg, ip measured after 1 hr by hot-plate test relative to control
Format: functional
Details: not given
Procedure, shortened: (§4)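 Hot-plate test in rats. Compounds were given by intraperitoneal injection. Latency was read at 1 h and, for some compounds, also at 2 h after dosing. Results are expressed as % prolongation of the latent period versus vehicle-treated control. Significance was given as p-values.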

Q: With `Nc1c(C(F)(F)F)n[nH]c1-c1ccccc1` as the molecule, how does the Activity read?
A: 56.7%

Q: With `Cc1ccc(-c2[nH]nc(C(F)(F)F)c2N=O)cc1` as the molecule, how does the Activity read?
A: inactive

System: Rattus norvegicus
Assay: Analgesic activity in rat assessed as prolongation of latency period at 15 mg/kg, ip measured after 2 hrs by hot-plate test relative to control
Format: functional
Details: not given
Procedure, shortened: as §4

Q: With `Nc1c(C(F)(F)F)n[nH]c1-c1ccccc1` as the molecule, how does the Activity read?
A: 66.7%

Q: For `Cc1ccc(-c2[nH]nc(C(F)(F)F)c2N=O)cc1`, which Activity is on record?
A: inactive

System: Rattus norvegicus
Assay: Antiinflammatory activity in rat model of carrageenan-induced paw edema assessed as inhibition of hind paw swelling at 15 mg/kg, ip measured after 5 hrs
Format: functional, organism-based
Details: not given

Q: For `Cc1ccc(-c2[nH]nc(C(F)(F)F)c2N=O)cc1`, which Activity is on record?
A: Active

System: not listed separately
Assay: Acute toxicity in mouse at 150 mg/kg, ip administered as single dose
Format: organism-based
Details: in vivo
Procedure, shortened: (§5)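 Mice, single intraperitoneal dose, following OECD Guideline for testing of chemicals; three mice per dose level; doses tested 10–300 mg/kg. Read-out is the number of survivors out of 3, used to estimate the expected LD50 range.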

Q: For `Nc1c(C(F)(F)F)n[nH]c1-c1ccccc1`, which Activity is on record?
A: Non-Toxic

Q: Which Activity does the source give for `Cc1ccc(-c2[nH]nc(C(F)(F)F)c2N=O)cc1` here?
A: Non-Toxic

System: not listed separately
Assay: Acute toxicity in mouse at 75 mg/kg, ip administered as single dose
Format: organism-based
Details: in vivo
Procedure, shortened: as §5

Q: Which Activity does the source give for `Nc1c(C(F)(F)F)n[nH]c1-c1cccs1` here?
A: Toxic

System: not listed separately
Assay: Acute toxicity in mouse at 10 mg/kg, ip administered as single dose
Format: organism-based
Details: in vivo
Procedure, shortened: as §5

Q: Which Activity does the source give for `Nc1c(C(F)(F)F)n[nH]c1-c1cccs1` here?
A: Non-Toxic
